# Measurements published in PMC8851455 (ACS Omega, 2022).
# Read-outs that look alike come from different tables or passages of the source.
# What was measured:
# S. typhimurium TA100 = assay: Ames test, strain TA100; format: cell-based, Salmonella typhimurium; details: for number of revertants/plate (M ± SD), positive control: 1 μg/plate
# MCF-7 cells [1] = assay: MCF-7 cell proliferation assay; format: cell-based, human; details: for max % RME2: highest % RME2 (relative maximum % E2) in test range 10^–12–10^–7 M
# Procedure, shortened: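 MCF-7 cells exposed to test compound or E2 at six concentrations from 10–12 to 10–7 M in EA-free medium. Proliferation read as MTT product absorbance at 570 nm. Three independent trials, each in triplicate. % RME2 = 100 × (OD test − OD VC)/(max OD E2 − OD VC). EC50 from curve fitting. EEF = EC50 of E2/EC50 of sample. One-way ANOVA with Dunnett's test versus E2 at each concentration.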
# chicken fetal liver = assay: TBARs level; format: in vivo
# chicken embryo = assay: Chicken embryonic assay; format: in vivo; details: egg injection, day 18
# MCF-7 cells [2] = details: at 0.001–1 μM when tested from 0.001 to 50 μM; cited from earlier work
# [3] = tested on: S. typhimurium tester strains (TA98, TA100, and TA102); assay: Ames test, overall over three strains; format: cell-based, Salmonella typhimurium; details: 5 × 10^–5 to 50 pmol/plate, with or without S9
# S. typhimurium = details: at 12.1 to 147.8 nmol/plate; cited from earlier work
# S. typhimurium TA98 = assay: Ames test, strain TA98; format: cell-based, Salmonella typhimurium
# [4] = higher dose (0.5 mM: 450–500 μg/kg; E2 0.1 mM: 91 μg/kg)
# [5] = lower dose (0.05 mM: 45–50 μg/kg; E2 0.01 mM: 9.1 μg/kg)
# [6] = TA102 +S9, 5 × 10^–2 pmol/plate
# [7] = TA102 +S9, 5 × 10^–3 pmol/plate
# [8] = TA102 +S9, 5 × 10^–4 pmol/plate
# [9] = TA102 +S9, 5 × 10^–5 pmol/plate
# [10] = TA102 -S9, 5 × 10^–3 pmol/plate
# [11] = TA102 -S9, 5 × 10^–4 pmol/plate
# [12] = TA102 -S9, 5 × 10^–5 pmol/plate
# [13] = TA100 +S9, 5 × 10^–2 pmol/plate
# [14] = TA100 +S9, 5 × 10^–3 pmol/plate
# [15] = TA100 +S9, 5 × 10^–4 pmol/plate
# [16] = TA100 +S9, 5 × 10^–5 pmol/plate
# [17] = TA100 -S9, 5 × 10^–2 pmol/plate
# [18] = TA100 -S9, 5 × 10^–3 pmol/plate
# [19] = TA100 -S9, 5 × 10^–4 pmol/plate
# [20] = TA100 -S9, 5 × 10^–5 pmol/plate
structure (smiles),measurement,setting,value
"[N-]=[N+]=[N-].[Na+] [NaN3, reference compound]","number of revertants/plate (M ± SD), positive control","S. typhimurium TA100; TA100 -S9, control set of luteolin and apigenin",860 ± 52 ^d^** revertants/plate
same,"number of revertants/plate (M ± SD), positive control","S. typhimurium TA100; TA100 -S9, control set of quercetin and genistein",743 ± 28 ^d^** revertants/plate
O=c1cc(-c2ccc(O)c(O)c2)oc2cc(O)cc(O)c12 [luteolin],EEF (estradiol equivalent factor),MCF-7 cells [1]; EC50 of E2 divided by that of the test compound,0.0012
same,EC50,"MCF-7 cells [1]; Homo sapiens, MCF7",8.4 nM
same,max % RME2,MCF-7 cells [1],26%
same,TBARs value,chicken fetal liver; lower dose (0.05 mM: 45–50 μg/kg),142.56 nmol/g
same,malformation rate,chicken embryo; [4],11.11%
same,number of dead chicken embryo,chicken embryo; [4],7
same,number of malformation chicken embryo,chicken embryo; [4],1
same,weights: embryo,chicken embryo; [4],20.70 ± 0.00 g
same,weights: heart,chicken embryo; [4],0.18 ± 0.05 g
same,weights: liver,chicken embryo; [4],0.49 ± 0.05 g
same,malformation rate,chicken embryo; [5],21.43%
same,mortality rate,chicken embryo; [5],12.5%
same,number of dead chicken embryo,chicken embryo; [5],2
same,number of malformation chicken embryo,chicken embryo; [5],3
same,weights: embryo,chicken embryo; [5],19.75 ± 0.75 g
same,weights: heart,chicken embryo; [5],0.19 ± 0.05 g
same,weights: liver,chicken embryo; [5],0.44 ± 0.05 g
O=c1c(O)c(-c2ccc(O)c(O)c2)oc2cc(O)cc(O)c12 [quercetin],cell proliferation in the MCF-7 cells,MCF-7 cells [2],< 120%
same,MI,"S. typhimurium TA102; TA102 +S9, 0.5 pmol/plate",1.1
same,number of revertants/plate (M ± SD),"S. typhimurium TA102; TA102 +S9, 0.5 pmol/plate",326 ± 19 revertants/plate
same,MI,"S. typhimurium TA102; TA102 +S9, 5 pmol/plate",0.9
same,number of revertants/plate (M ± SD),"S. typhimurium TA102; TA102 +S9, 5 pmol/plate",279 ± 21 revertants/plate
same,MI,"S. typhimurium TA102; TA102 +S9, 50 pmol/plate",1.0
same,number of revertants/plate (M ± SD),"S. typhimurium TA102; TA102 +S9, 50 pmol/plate",310 ± 31 revertants/plate
same,MI,S. typhimurium TA102; [6],1.1
same,number of revertants/plate (M ± SD),S. typhimurium TA102; [6],337 ± 7 revertants/plate
same,MI,S. typhimurium TA102; [7],1.2
same,number of revertants/plate (M ± SD),S. typhimurium TA102; [7],369 ± 13 revertants/plate
same,MI,S. typhimurium TA102; [8],1.0
same,number of revertants/plate (M ± SD),S. typhimurium TA102; [8],312 ± 16 revertants/plate
same,MI,S. typhimurium TA102; [9],0.9
same,number of revertants/plate (M ± SD),S. typhimurium TA102; [9],291 ± 11 revertants/plate
same,MI,"S. typhimurium TA102; TA102 -S9, 0.5 pmol/plate",1.0
same,number of revertants/plate (M ± SD),"S. typhimurium TA102; TA102 -S9, 0.5 pmol/plate",267 ± 23 revertants/plate
same,MI,"S. typhimurium TA102; TA102 -S9, 5 pmol/plate",1.2
same,number of revertants/plate (M ± SD),"S. typhimurium TA102; TA102 -S9, 5 pmol/plate",312 ± 13 revertants/plate
same,MI,"S. typhimurium TA102; TA102 -S9, 50 pmol/plate",1.4
same,number of revertants/plate (M ± SD),"S. typhimurium TA102; TA102 -S9, 50 pmol/plate",347 ± 10 revertants/plate
same,MI,S. typhimurium TA102; [10],1.3
same,number of revertants/plate (M ± SD),S. typhimurium TA102; [10],325 ± 10 revertants/plate
same,MI,S. typhimurium TA102; [11],1.2
same,number of revertants/plate (M ± SD),S. typhimurium TA102; [11],301 ± 16 revertants/plate
same,MI,S. typhimurium TA102; [12],1.1
same,number of revertants/plate (M ± SD),S. typhimurium TA102; [12],284 ± 15 revertants/plate
same,Ames test outcome (signs of mutagenicity),[3],signs of mutagenicity
same,MI,"S. typhimurium TA100; TA100 +S9, 0.5 pmol/plate",1.2
same,number of revertants/plate (M ± SD),"S. typhimurium TA100; TA100 +S9, 0.5 pmol/plate",398 ± 8 revertants/plate
same,MI,"S. typhimurium TA100; TA100 +S9, 5 pmol/plate",1.2
same,number of revertants/plate (M ± SD),"S. typhimurium TA100; TA100 +S9, 5 pmol/plate",386 ± 12 revertants/plate
same,MI,"S. typhimurium TA100; TA100 +S9, 50 pmol/plate",1.1
same,number of revertants/plate (M ± SD),"S. typhimurium TA100; TA100 +S9, 50 pmol/plate",369 ± 12 revertants/plate
same,MI,S. typhimurium TA100; [13],1.1
same,number of revertants/plate (M ± SD),S. typhimurium TA100; [13],366 ± 14 revertants/plate
same,MI,S. typhimurium TA100; [14],1.1
same,number of revertants/plate (M ± SD),S. typhimurium TA100; [14],367 ± 5 revertants/plate
same,MI,S. typhimurium TA100; [15],1.1
same,number of revertants/plate (M ± SD),S. typhimurium TA100; [15],349 ± 8 revertants/plate
same,MI,S. typhimurium TA100; [16],1.1
same,number of revertants/plate (M ± SD),S. typhimurium TA100; [16],358 ± 14 revertants/plate
same,MI,"S. typhimurium TA100; TA100 -S9, 0.5 pmol/plate",1.0
same,number of revertants/plate (M ± SD),"S. typhimurium TA100; TA100 -S9, 0.5 pmol/plate",105 ± 11 revertants/plate
same,MI,"S. typhimurium TA100; TA100 -S9, 5 pmol/plate",1.0
same,number of revertants/plate (M ± SD),"S. typhimurium TA100; TA100 -S9, 5 pmol/plate",104 ± 8 revertants/plate
same,MI,"S. typhimurium TA100; TA100 -S9, 50 pmol/plate",0.9
same,number of revertants/plate (M ± SD),"S. typhimurium TA100; TA100 -S9, 50 pmol/plate",88 ± 8 revertants/plate
same,MI,S. typhimurium TA100; [17],1.1
same,number of revertants/plate (M ± SD),S. typhimurium TA100; [17],113 ± 6 revertants/plate
same,MI,S. typhimurium TA100; [18],1.0
same,number of revertants/plate (M ± SD),S. typhimurium TA100; [18],103 ± 7 revertants/plate
same,MI,S. typhimurium TA100; [19],1.0
same,number of revertants/plate (M ± SD),S. typhimurium TA100; [19],98 ± 7 revertants/plate
same,MI,S. typhimurium TA100; [20],1.0
same,number of revertants/plate (M ± SD),S. typhimurium TA100; [20],97 ± 4 revertants/plate
same,"% RME2, no detectable EA","MCF-7 cells [1]; all test concentrations except 10^–11 M, VC + 3 SD = 18%",< 18%
same,max % RME2,MCF-7 cells [1],22%
same,"mutagenicity in TA98, TA100, and TA102",S. typhimurium,showed mutagenicity
same,TBARs value,chicken fetal liver; higher dose (0.5 mM: 450–500 μg/kg),62.48 nmol/g
same,LSI (liver somatic index),chicken embryo; [4],1.85 ± 0.21%
same,REEW (ratio of embryo to egg weight),chicken embryo; [4],0.43 ± 0.057
same,mortality rate,chicken embryo; [4],12.5%
same,number of dead chicken embryo,chicken embryo; [4],1
same,weights: embryo,chicken embryo; [4],24.06 ± 2.35 g
same,weights: heart,chicken embryo; [4],0.21 ± 0.05 g
same,weights: liver,chicken embryo; [4],0.44 ± 0.01 g
same,LSI (liver somatic index),chicken embryo; [5],2.52 ± 0.34%
same,REEW (ratio of embryo to egg weight),chicken embryo; [5],0.41 ± 0.035
same,malformation rate,chicken embryo; [5],0.0%
same,mortality rate,chicken embryo; [5],25.0%
same,number of dead chicken embryo,chicken embryo; [5],2
same,number of malformation chicken embryo,chicken embryo; [5],0
same,weights: embryo,chicken embryo; [5],22.11 ± 2.26 g
same,weights: heart,chicken embryo; [5],0.20 ± 0.02 g
same,weights: liver,chicken embryo; [5],0.56 ± 0.13 g
same,MI,"S. typhimurium TA98; TA98 +S9, 0.5 pmol/plate",1.1
same,number of revertants/plate (M ± SD),"S. typhimurium TA98; TA98 +S9, 0.5 pmol/plate",25 ± 13 revertants/plate
same,MI,"S. typhimurium TA98; TA98 +S9, 5 pmol/plate",0.8
same,number of revertants/plate (M ± SD),"S. typhimurium TA98; TA98 +S9, 5 pmol/plate",19 ± 10 revertants/plate
same,MI,"S. typhimurium TA98; TA98 +S9, 50 pmol/plate",0.8
same,number of revertants/plate (M ± SD),"S. typhimurium TA98; TA98 +S9, 50 pmol/plate",18 ± 13 revertants/plate
same,MI,"S. typhimurium TA98; TA98 +S9, 5 × 10^–2 pmol/plate",1.0
same,number of revertants/plate (M ± SD),"S. typhimurium TA98; TA98 +S9, 5 × 10^–2 pmol/plate",23 ± 17 revertants/plate
same,MI,"S. typhimurium TA98; TA98 +S9, 5 × 10^–3 pmol/plate",1.2
same,number of revertants/plate (M ± SD),"S. typhimurium TA98; TA98 +S9, 5 × 10^–3 pmol/plate",27 ± 16 revertants/plate
same,MI,"S. typhimurium TA98; TA98 +S9, 5 × 10^–4 pmol/plate",0.8
same,number of revertants/plate (M ± SD),"S. typhimurium TA98; TA98 +S9, 5 × 10^–4 pmol/plate",18 ± 13 revertants/plate
same,MI,"S. typhimurium TA98; TA98 +S9, 5 × 10^–5 pmol/plate",0.7
same,number of revertants/plate (M ± SD),"S. typhimurium TA98; TA98 +S9, 5 × 10^–5 pmol/plate",17 ± 8 revertants/plate
same,MI,"S. typhimurium TA98; TA98 -S9, 0.5 pmol/plate",1.3
same,number of revertants/plate (M ± SD),"S. typhimurium TA98; TA98 -S9, 0.5 pmol/plate",28 ± 1 revertants/plate
same,MI,"S. typhimurium TA98; TA98 -S9, 5 pmol/plate",1.2
same,number of revertants/plate (M ± SD),"S. typhimurium TA98; TA98 -S9, 5 pmol/plate",27 ± 11 revertants/plate
same,MI,"S. typhimurium TA98; TA98 -S9, 50 pmol/plate",1.3
same,number of revertants/plate (M ± SD),"S. typhimurium TA98; TA98 -S9, 50 pmol/plate",30 ± 2 revertants/plate
same,MI,"S. typhimurium TA98; TA98 -S9, 5 × 10^–2 pmol/plate",0.8
same,number of revertants/plate (M ± SD),"S. typhimurium TA98; TA98 -S9, 5 × 10^–2 pmol/plate",19 ± 6 revertants/plate
same,MI,"S. typhimurium TA98; TA98 -S9, 5 × 10^–3 pmol/plate",1.4
same,number of revertants/plate (M ± SD),"S. typhimurium TA98; TA98 -S9, 5 × 10^–3 pmol/plate",31 ± 6 revertants/plate
same,MI,"S. typhimurium TA98; TA98 -S9, 5 × 10^–4 pmol/plate",1.2
same,number of revertants/plate (M ± SD),"S. typhimurium TA98; TA98 -S9, 5 × 10^–4 pmol/plate",27 ± 3 revertants/plate
same,MI,"S. typhimurium TA98; TA98 -S9, 5 × 10^–5 pmol/plate",1.1
same,number of revertants/plate (M ± SD),"S. typhimurium TA98; TA98 -S9, 5 × 10^–5 pmol/plate",25 ± 2 revertants/plate
